m5-HT2A agonist: mouse HTR2A agonism via beta-arrestin recruitment | P35363 | CHO-K1 mHTR2A beta-arrestin complementation, luminescence; percent of 30 µM serotonin response | activation, % at 7.6 µM | 360,000 tested, 0.66% active;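 active = activation above a run cutoff, the mean activation of all tested compounds plus 3 SD, cut at about 14% in these data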
TAAR1 ag: agonists of human TAAR1; 360,000 tested, 0.99% active; Q96RJ0; activation, % at 3 µM; AID 624467; CHO RD-HGA16 TAAR1, Fluo-8 calcium fluorescence; vehicle wells 0%, saturating PEA agonist 100%;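 active = activation above the mean activation of all test compounds in the run plus 3 SD, cut at about 38% in these data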
Target sequence (Q96RJ0 whole entry, looked up): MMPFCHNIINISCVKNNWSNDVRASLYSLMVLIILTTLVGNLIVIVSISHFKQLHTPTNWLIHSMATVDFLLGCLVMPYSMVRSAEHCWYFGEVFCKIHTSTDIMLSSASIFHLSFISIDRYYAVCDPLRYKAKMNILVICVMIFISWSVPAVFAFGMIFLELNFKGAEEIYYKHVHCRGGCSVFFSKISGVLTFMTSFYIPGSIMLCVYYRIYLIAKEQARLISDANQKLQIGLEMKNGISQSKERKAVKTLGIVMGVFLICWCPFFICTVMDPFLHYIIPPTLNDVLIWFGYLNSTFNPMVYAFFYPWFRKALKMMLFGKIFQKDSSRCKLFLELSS
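Test system: RD-HGA16 (CHO) cells co-expressing Gα16 and hTAAR1 | Doses: Single dose, 3 µM | Schedule: 17-24 h seeding, 75 min 37 °C dye, 30 min RT | Evaluation: % activation from peak over basal fluorescence ratio, DMSO-to-PEA scaled | Technique: Kinetic Fluo-8 calcium fluorescence | Benchmarks: Low control DMSO, high control PEA (EC100)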
TAAR1 antagonist: antagonists of human TAAR1 | inhibition, % at 3 µM | Q96RJ0 | CHO RD-HGA16 TAAR1, Fluo-8 calcium fluorescence, antagonist | 360,000 tested, 1.5% active;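 active = inhibition above a per-plate cutoff, the mean inhibition of test compounds on that plate plus 3 SD, cut at about 49% in these data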
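Test system: CHO RD-HGA16 cells bearing hTAAR1 | Reagent: β-PEA, EC80 | Compound dosing: 3 µM, single point | Schedule: Dye loading 75 min at 37 °C, then 30 min room temperature | Signal: Calcium fluorescence with Fluo-8 | Evaluation: Percent inhibition of PEA-evoked calcium signal, max/basal emission ratio | Control set: DMSO-only wells and EC80 β-PEA-stimulated wells | Repeats: Singlicate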
MC4R barr agon: agonists of human melanocortin 4 receptor (MC4R) beta-arrestin | U2OS MC4R beta-arrestin complementation, luminescence; percent of melanotan II response, DMSO zero | activation, % at 8.9 µM | 360,000 tested, 0.98% active | AID 540308;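 active = activation above a per-plate cutoff, the mean activation of sample wells on that plate plus 3 SD, cut at about 8% in these data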
Target sequence (P32245 whole entry, looked up): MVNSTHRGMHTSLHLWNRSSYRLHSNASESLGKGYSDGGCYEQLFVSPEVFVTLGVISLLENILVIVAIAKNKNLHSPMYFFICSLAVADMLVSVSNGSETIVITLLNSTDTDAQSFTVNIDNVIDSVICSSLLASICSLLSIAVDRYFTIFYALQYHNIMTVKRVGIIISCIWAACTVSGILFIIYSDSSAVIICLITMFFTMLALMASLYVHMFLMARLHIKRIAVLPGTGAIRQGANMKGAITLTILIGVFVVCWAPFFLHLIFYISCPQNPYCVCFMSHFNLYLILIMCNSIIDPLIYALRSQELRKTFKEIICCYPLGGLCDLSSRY
B2AR ag: activates human beta-2 adrenergic receptor causing internalization. Am2.2-beta2AR cells, FAP receptor internalization, flow cytometry. response, % (test concentration not listed). 340,000 tested, 0.43% active. AID 504454;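 active = response above a set limit, near 3 SD of response in nonfluorescent compounds, cut at about 42% in these data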
MC4R antagonist: antagonists of human melanocortin 4 receptor (MC4R); AID 540295; inhibition, % at 6.5 µM; MC4R-expressing cells, MTII-stimulated cAMP, LANCE TR-FRET; 360,000 tested, 0.48% active; P32245;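 active = inhibition above its plate's cutoff, the mean of tested wells on that plate plus 3 SD, cut at about 29% in these data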
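System – human MC4R-expressing U2OS cells · Also added – Melanotan II · Dosing – one concentration, 6.5 µM nominal · Timing – 30-min compound, 1-h challenge, 1-h detection, room temperature · Measured by – Eu-cAMP/anti-cAMP TR-FRET, emission 671 nm · Replicates – singlicate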
MOR ag counter: OPRM1 agonism in mouse HTR2A counterscreen | shares compounds with m5-HT2A agonist | U2OS OPRM1 beta-arrestin PathHunter, luminescence; DMSO 0%, DAMGO 9.3 µM 100% | activation, % at 9.3 µM | 2,300 tested, 5.3% active;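 active = mean activation above the mean of DMSO-only wells plus 3 SD, cut at about 0.5% in these data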
m5-HT2A ag conf: mouse HTR2A agonism confirmed. shares compounds with m5-HT2A agonist. CHO-K1 PathHunter beta-arrestin recruitment, luminescence; DMSO 0%, 30 µM serotonin 100%. activation, % at 7.6 µM. 2,300 tested, 19% active. AID 624381;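 active = mean activation across triplicates above the hit threshold derived in the original primary screen, cut at about 15% in these data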
Numbers stand for hits; n = inactive; x = no result given. Rows were chosen to be rich in hits. Some 4.3% of all compounds tested hit in one or more screens of this group.

SMILES	m5-HT2A agonist	TAAR1 ag	TAAR1 antagonist	MC4R barr agon	B2AR ag	MC4R antagonist	MOR ag counter	m5-HT2A ag conf
O=C(NCCc1ccc(O)c(O)c1)C1COc2ccccc2O1 (configuration not stated)	14.5	n	n	n	n	n	n	22.9
O=C(NCC(c1cccs1)N1CCOCC1)c1cccnc1 (configuration not stated)	n	x	x	n	n	n	x	x
COc1ccccc1CNCC(O)(c1ccc(Cl)cc1)c1ccc(Cl)cc1	22	n	n	n	n	n	n	n
CCc1ccccc1NC(=O)c1cc(S(=O)(=O)N2CCc3ccccc32)cn1C	27.5	n	n	n	n	n	0.7	n
CCCCC(=O)Nc1cc2nn(-c3ccc(OC)cc3)nc2cc1C	15.0	n	n	n	n	n	n	n
CC(=O)Nc1ccc(S(=O)(=O)NCCC(=O)N2CCN(C(c3ccccc3)c3ccccc3)CC2)cc1	15.9	n	n	n	n	n	n	n
O=C(c1ccc(Br)cc1)N1CCC(C(=O)N2CCN(Cc3ccccc3)CC2)CC1	n	n	n	n	n	n	x	x
Cc1cc(N(CN2CCCC2=O)C(=O)c2ccc(F)cc2)no1	n	n	n	n	x	n	x	x
O=C(c1ccco1)N1CCN(c2c(-c3ccccc3)c3cc(Cl)ccc3[nH]c2=O)CC1	52.4	n	n	n	n	n	1.3	23.6
Cc1cc(C)c2cc(CN(CCO)C(=O)Nc3ccc(Cl)cc3)c(=O)[nH]c2c1	x	n	n	x	x	x	x	x
O=C(NCCCn1ccnc1)/C(=C\c1ccco1)NC(=O)c1ccco1	15	n	n	n	n	n	n	n
CCc1ccccc1-n1nnnc1SCC(=O)Nc1cc(C)on1	15	n	n	n	n	n	n	n
O=C(NCc1cc(C(F)(F)F)cc(C(F)(F)F)c1)c1cc(-c2cc(F)ccc2OCC2CCCO2)n[nH]1 (configuration not stated)	n	n	n	n	x	n	x	x
O=C(CN1C(=O)NC2(CCCC2)C1=O)OCc1c(F)cccc1Cl	16.7	n	n	n	n	n	n	n
Cc1ccc(C)c(NC(=O)c2ccc[n+](Cc3ccc([N+](=O)[O-])cc3)c2)c1	15	n	n	n	n	n	n	n
Cc1nn(-c2ccccc2)c(N2CCCC2)c1/C=N/NC(=O)c1cc(-c2ccccn2)nc2ccccc12	14.6	n	n	n	n	n	n	n
O=C(Nc1sc2c(c1C(=O)O)CCCC2)c1ccc(F)cc1	n	n	n	n	n	n	x	x
CCOC(=O)CSc1ccc(S(=O)(=O)N(CC)CC)cc1[N+](=O)[O-]	17	n	n	n	n	n	n	n
c1ccc(COc2ccc(CN3CCN(c4ccccn4)CC3)cc2)cc1	27	n	n	n	n	n	n	99
Cc1ccccc1NCC(=O)N/N=C/c1c(C)c(C(=O)c2ccc(Cl)cc2)n2ccccc12	15	n	n	n	n	n	n	24
COc1ccc([C@]2(C(C)C)ON(c3ccccc3C(F)(F)F)C2=O)cc1	n	n	n	n	n	n	x	x
Cc1ccc(N2CCN(C(=O)C3CCCN(c4ncnc5c4nc4n5CCCCC4)C3)CC2)c(C)c1 (configuration not stated)	14.8	n	n	n	n	n	n	n
CC(=O)Nc1ccc(S(=O)(=O)N2CC(=O)NC(=O)C2)cc1	20.1	n	n	n	n	n	n	n
O=C(O)Cc1cn(-c2ccccc2)nc1-c1ccccc1	n	n	n	n	n	n	x	x
Cc1cc(N(CN2CCCC2=O)C(=O)c2ccccc2)no1	18.9	n	n	n	n	n	n	n
SMILES	m5-HT2A agonist	TAAR1 ag	TAAR1 antagonist	MC4R barr agon	B2AR ag	MC4R antagonist	MOR ag counter	m5-HT2A ag conf
CCS(=O)(=O)Nc1ccc(-c2cc(-c3ccccc3)c3cc(C)ccc3n2)cc1	15	n	n	n	n	n	n	n
O=C(CN1C(=O)/C(=C/c2ccc(Cl)cc2)SC1=S)NC1C=CS(=O)(=O)C1 (configuration not stated)	15.3	n	n	n	n	n	n	n
CNC(=O)c1ccc(CNC(=O)OCC(F)(F)F)cc1	25	n	n	n	n	n	n	n
COc1c2c(cc3ccc(=O)oc13)CCO2	21.2	n	n	n	n	n	n	n
O=C(NCc1ccccc1)[C@@H]1CCCN1C(=O)[C@H]1CCCN1C(=O)C1CCCCC1	x	n	n	x	x	x	x	x
CCOCC(=O)Nc1c(C(=O)N2CCN(c3ncccn3)CC2)oc2ccccc12	n	n	n	n	n	n	x	x
Cc1ccccc1CN1[C@@H]2c3ccccc3C[C@@H]2OCCS1(=O)=O	n	n	n	n	n	n	x	x
Cn1cccc1C(=O)Nc1ccc(N2CCOCC2)cc1	14.7	n	n	n	n	n	n	n
CCN(CC)S(=O)(=O)c1ccc(O)c(NC(=O)c2cc(-c3cc(OC)c(OC)c(OC)c3)nc3ccccc23)c1	n	x	x	n	n	n	x	x
COc1ccc(C(=O)N/N=C\C(C)=C\c2ccccc2)cc1OC	n	n	n	n	n	n	x	x
CC(NC(=O)c1c(N)[nH]c(C(=O)c2ccc(Cl)cc2)c1-c1ccc(Br)cc1)c1cccc2ccccc12 (configuration not stated)	x	n	n	x	x	x	x	x
CC(Sc1ccccc1)C(=O)Nc1cccc(N(C)S(C)(=O)=O)c1 (configuration not stated)	17	n	n	n	n	n	n	n
CCCn1c(=O)c2[nH]c(-c3ccc(OCC(=O)Nc4ccc(C#N)cc4)cc3)nc2n(CCC)c1=O	15.6	n	n	n	n	n	n	n
CC(C)(C)S(=O)(=O)N1Cc2cc(CO)ccc2[C@@H]1CCO	x	n	n	x	x	x	x	x
Cc1ccc(-c2nn(-c3ccccc3)cc2/C=N/NC(=O)c2ccc(Br)o2)cc1	n	n	n	n	n	n	x	x
Cc1cccc(NC(=O)CSc2nnc(-c3ccc(S(=O)(=O)N4CCOCC4)cc3)n2C)c1	29	n	n	n	n	n	0.8	n

Bioassay records from PubChem BioAssay.
